Reference: ChEMBL document CHEMBL1133718, “Structure-activity relationships and binding mode of styrylquinolines as potent inhibitors of HIV-1 integrase and replication of HIV-1 in cell culture” (J Med Chem, 2000)

Key:
[1] = test system: Human immunodeficiency virus 1; test: Antiviral activities against HIV-1 replication in CEM cells and its ability to lower the viral charge supernatants was reported; type: functional, organism-based; conditions: Human immunodeficiency virus 1, CCRF-CEM
Procedure, shortened: (§1)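 CEM cells infected with cell-free HIV-1 ([…] clone, produced by transfecting P4 cells), in triplicate; virus removed 2 h post-infection, then DMSO-dissolved drug added in fresh medium at increasing concentrations. 72 h supernatants infected HeLa-CD4-βGal (P4) reporter cells for 24 h; lysates incubated with CPRG, absorbance at 570 nm. Some cases used p24 antigen ELISA.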

[2] = molecular target: T1, Human immunodeficiency virus type 1 integrase (Human immunodeficiency virus 1, UniProt Q7ZJM1); test: Inhibitory activity against HIV-1 Integrase in 3'-end- processing
T1 sequence (Q7ZJM1 whole entry): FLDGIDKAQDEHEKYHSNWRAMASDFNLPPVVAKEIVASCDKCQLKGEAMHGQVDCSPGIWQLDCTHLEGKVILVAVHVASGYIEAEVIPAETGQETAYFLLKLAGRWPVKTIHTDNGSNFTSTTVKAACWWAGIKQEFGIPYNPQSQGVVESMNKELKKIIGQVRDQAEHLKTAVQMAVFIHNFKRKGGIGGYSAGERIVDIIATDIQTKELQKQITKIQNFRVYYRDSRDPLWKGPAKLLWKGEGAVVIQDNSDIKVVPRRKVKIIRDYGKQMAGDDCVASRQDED
Procedure, shortened: (§2)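 3'-processing: 0.5 pmol U5A/U5B annealed duplex with 1 pmol purified recombinant full-length HIV-1 IN in 20 mM Tris pH 7.2, 30 mM NaCl, 10% glycerol, 10 mM DTT, 0.01% NP40, plus 10 mM MnCl2.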

[3] = molecular target: T1, Human immunodeficiency virus type 1 integrase; test: Inhibitory activity against HIV-1 Integrase in strand transfer (integration)
[4] = Toxic concentration, estimated by MTT transformation assay; type: ADME, organism-based, Human immunodeficiency virus 1; conditions: CEM cells; read-out: TC50 (the source's name)
Procedure, shortened: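 Cell viability by MTT: MTT solution (7.5 mg/mL, in phosphate buffer) added to infected, drug-treated CEM wells. Incubation 4 h at 37 °C under CO2, formazan dissolved in 10% SDS/10 mM HCl, absorbance read at 570 nm.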

[5] = test system: Human immunodeficiency virus 1; test: Inhibitory effect upon disintegration catalyzed by the (50-212) deletion mutant; type: functional
Procedure, shortened: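 Disintegration reaction run with 0.5 pmol D38U3 substrate and 2 pmol of the His-tagged F185K soluble HIV-1 integrase core domain (residues 50-212), expressed and purified recombinantly. Potency is reported as IC50.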

[6] = test system: Human immunodeficiency virus 1; test: Antiviral activities against HIV-1 replication in CEM cells and its ability to lower the viral charge supernatants was reported; NR is not reached; type: functional, organism-based; conditions: CCRF-CEM; procedure, shortened: as §1
[7] = molecular target: T1, Human immunodeficiency virus type 1 integrase; test: Inhibitory activity against Integrase in 3'-end- processing; procedure, shortened: as §2
[8] = molecular target: T1, Human immunodeficiency virus type 1 integrase; test: Inhibitory activity against Integrase in strand transfer (integration)
[9] = molecular target: T1, Human immunodeficiency virus type 1 integrase; test: Inhibitory activity against HIV-1 Integrase in 3'-end- processing with purified recombinant enzyme
[10] = molecular target: T1, Human immunodeficiency virus type 1 integrase; test: Inhibitory activity against HIV-1 Integrase in strand transfer (integration) with purified recombinant enzyme

IC50 [1] [µM]	IC50 [7] [µM]	IC50 [8] [µM]	SMILES	IC50 [2] [µM]	IC50 [3] [µM]	CC50 [4] [µM]	IC50 [5] [µM]	NR [6]	IC50 [9] [µM]	IC50 [10] [µM]
6.8	4	4.9	O=C(O)c1ccc2ccc(/C=C/c3cc(O)c(O)c(I)c3)nc2c1O			> 100				
9			COc1cc(/C=C/c2ccc3ccc(C(=O)O)c(O)c3n2)cc(OC)c1O	4.9	4.5	> 100				
	2.3	1.5	O=C(O)c1ccc2ccc(CCc3ccc(O)c(O)c3)nc2c1O			61		Not reached		
54			COc1ccc(/C=C/c2ccc3ccc(C(=O)O)c(O)c3n2)cc1O	0.9	3.3	95				
12	0.7	1.7	COc1cc(/C=C/c2ccc3ccc(C(=O)O)c(O)c3n2)cc(O)c1O			> 100				
	> 100	> 100	COC(=O)c1ccc2ccc(/C=C/c3ccc(O)c(O)c3)nc2c1O			9.2		Not reached		
80			O=C(O)c1ccc2ccc(/C=C/c3ccc(O)cc3O)nc2c1O			> 100				
	> 100	> 100	Oc1ccc(/C=C/c2ccc3c(Cl)cc(Cl)c(O)c3n2)cc1O			17		Not reached		
1.3			O=C(O)c1ccc2ccc(/C=C/c3ccc(O)c(O)c3)nc2c1O			> 100				
1.2			O=C(O)c1ccc2ccc(/C=C/c3cc(O)c(O)c(O)c3)nc2c1O			10				
> 100			Cc1ccc2ccc(C(=O)O)c(O)c2n1		> 100	> 100				

Further lines, the compound ahead of its results:

SMILES	IC50 [1] [µM]	IC50 [7] [µM]	IC50 [8] [µM]	IC50 [2] [µM]	IC50 [3] [µM]	CC50 [4] [µM]	IC50 [5] [µM]	NR [6]	IC50 [9] [µM]	IC50 [10] [µM]
O=C(O)c1ccc2ccc(/C=C/c3ccc(O)cc3)nc2c1O	95			1.6	1.6	> 100				
Nc1ccc(/C=C/c2ccc3ccc(C(=O)O)c(O)c3n2)cc1	50			3.5	2.2	100	12			
O=C(O)c1ccc2ccc(/C=C/c3ccsc3)nc2c1O				3.4	3	85	0.8	Not reached		
CC(=O)Nc1ccc(/C=C/c2ccc3ccc(C(=O)O)c(O)c3n2)cc1				1.4	1.2	47	1.7	Not reached		
O=C(O)c1ccc2ccc(/C=C/c3cc(Br)c(O)c(Br)c3)nc2c1O				1.3	1.2					
O=C(O)c1ccc2ccc(/C=C/c3ccco3)nc2c1O	> 100					> 100	1.4		1.9	5.1
O=C(O)c1ccc2ccc(/C=C/c3ccc([N+](=O)[O-])cc3)nc2c1O				1.2	1.7	43	2.2	Not reached		
O=C(O)c1ccc2ccc(/C=C/c3ccccc3)nc2c1O				5.3	2.1	31	3.4	Not reached		
COc1cc(/C=C/c2ccc3ccc(C(=O)O)c(O)c3n2)ccc1O	3			2.8	3.7	95				
O=C(O)c1ccc2ccc(/C=C/c3cc(O)cc(O)c3)nc2c1O	> 100	3.2	3.2			> 100				
O=C(O)c1ccc2ccc(/C=C/c3cccnc3)nc2c1O	> 100			4.1	11	> 100	5.1			
